# A selection: hits, their analogues and other compounds. The true share with any hit is near 3.9%.
# CRFR2-BP ag – agonists of human CRF-binding protein/CRF-R2 receptor complex; HEK293 CRF-R2/CRF-BP, calcium dye fluorescence (FLIPR); percent of saturating CRF peptide response; activation, % at 13.2 µM; hit rate 0.46% among 350,000;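 active = activation of at least 50%, plus an integration ratio under a set limit after plate pattern correction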;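 also: plate controls were neutral control wells without compound for no effect and CRF at EC100 for full effect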
# ANO1 activ – activators or potentiators of mouse TMEM16A chloride channel; Q8BHY3; HEK293 TMEM16A/YFP-H148Q/I152L, iodide quench fluorescence; active compounds read low; B-score at 10 µM; hit rate 0.3% among 340,000;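 active = fluorescence-ratio B-score plate-corrected deviation score at least 3 library SD below zero, with starting fluorescence score within 5 deviations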;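 also: channel opened by trigger with iodide after compound preincubation; score built on the fluorescence ratio of max minus min over baseline; more negative score means more quench and so TMEM16A activation or potentiation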
# TAAR1 antag – antagonists of human TAAR1 | AID 624466 | Q96RJ0 | hit rate 1.5% among 360,000 | CHO RD-HGA16 TAAR1, Fluo-8 calcium fluorescence, antagonist | inhibition, % at 3 µM;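 active = inhibition above a per-plate cutoff, the mean inhibition of test compounds on that plate plus 3 SD, cut at about 49% in these data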;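 also: 0% = DMSO plus EC80 beta-PEA response and 100% = DMSO alone without agonist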
#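 Material: RD-HGA16 CHO cells with stable hTAAR1 and Gα16; Dosing: single nominal final test compound concentration of 3 µM; Schedule: seeding 17-24 h prior, 75-min 37 °C, 30-min RT dye loading; Detection: kinetic Fluo-8 calcium fluorescence measurement; Measure: % inhibition from peak post-agonist over basal fluorescence ratio; Benchmarks: vehicle and agonist controls.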
# TAAR1 ag – human TAAR1 agonism; Q96RJ0; CHO RD-HGA16 TAAR1, Fluo-8 calcium fluorescence; vehicle wells 0%, saturating PEA agonist 100%; activation, % at 3 µM; hit rate 0.99% among 360,000; AID 624467;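 active = activation above the mean activation of all test compounds in the run plus 3 SD, cut at about 38% in these data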
#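 test system = CHO RD-HGA16 cells carrying human TAAR1 plus Gα16 | schedule = 17-24 h seeding, 75 min 37 °C dye, 30 min RT | compound dosing = 3 µM single concentration | control set = DMSO and PEA EC100 | replicates = n 1 | signal = Fluo-8 fluorescence, 5 s baseline then 140 s kinetic read | measure = percent activation vs PEA EC100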
# TMEM16A inh – blocks the mouse calcium-activated chloride channel TMEM16A | Q8BHY3 | HEK293 TMEM16A/YFP iodide influx fluorescence, ionomycin | normalized B-score (activity score, 25-100; higher = stronger inhibition) at 10 µM | hit rate 1.2% among 310,000 | AID 588511;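 active = ratio plate-corrected score three or more library SD toward inhibition, starting fluorescence score within five deviations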;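 also: score derived from kinetic fluorescence span divided by baseline fluorescence per well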
# CRFBP-R2 block – CRF-BP/CRF-R2 complex antagonism. hit rate 0.59% among 350,000. inhibition, % at 11.8 µM. HEK293 CRF-R2/CRF-BP, CRF-induced calcium fluorescence;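 active = inhibition of the ligand-induced calcium signal above about 50% at the single tested concentration, limit read from the data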
# Starred values were filed as active, the others as inactive; i = inactive; nt = no result given.
SMILES,CRFR2-BP ag,ANO1 activ,TAAR1 antag,TAAR1 ag,TMEM16A inh,CRFBP-R2 block
CC1CC1C(=O)N(CCC1=CCCCC1)c1c(N)n(Cc2ccccc2)c(=O)[nH]c1=O (configuration not stated),1,i,-8,0,i,-1
c1ccc(-c2nc3nc4ccccc4nc3n2CC2CCCO2)cc1 (configuration not stated),0,i,51*,22,i,-6
CSc1nc2cc(Oc3cccc(Cl)c3Cl)c(Cl)cc2[nH]1,-1,i,16,5,100*,23
O=C(NNC(=O)c1ccc([N+](=O)[O-])cc1)c1ccc(Br)cc1,0,i,-22,1,i,-4
COc1ccc(/C=N/NS(=O)(=O)c2ccccc2)cc1OC(=O)c1ccc(C)cc1,-3,i,17,4,i,51*
COc1cc(/C=C/C(=O)OCC(=O)N(CC(C)C)c2c(N)n(Cc3ccccc3)c(=O)[nH]c2=O)ccc1O,120*,-22*,49*,25,nt,-41
NC(CCc1ccccc1)c1csc(NC(=O)Nc2cccc(Cl)c2)n1 (configuration not stated),nt,nt,46,39*,nt,nt
CN(C)c1cccc(NC(=O)C2Cc3c(-c4cccnc4)ccnc3O2)c1 (configuration not stated),nt,nt,-11,3,nt,nt
CCN(CC)C(=S)Oc1ccc(Cl)cc1Cl,-1,i,13,11,i,1
CC(=O)Nc1cccc(OC(=O)c2ccoc2C)c1,115*,i,7,0,i,-58
Cc1cccn2c(=O)c(/C=C(\C#N)C(=O)NCc3ccco3)c(N3CCCC(C)C3)nc12 (configuration not stated),2,i,4,5,i,4
CCN(CC(=O)Nc1ccc(NC(C)=O)cc1)C(=O)/C=C/c1ccc(S(=O)(=O)N2CCCCCC2)cc1,0,i,-8,1,i,-4
CC1CCCN(CCCNC(=O)CN2C(=O)CSc3ccc(S(=O)(=O)N4CCOCC4)cc32)C1 (configuration not stated),2,i,-2,9,i,89*
Cc1cc(-c2nnc(SCC(=O)NC3CC3)n2C(C)C)cs1,1,i,-35,3,i,-1
C/C(=N\OCC(=O)Nc1ccc(F)c(F)c1F)c1cc2ccccc2o1,4,i,3,-1,i,54*
COC(=O)N/N=C(\C)c1cccs1,0,i,-17,-1,i,112*
O=C(CSc1nnc(CNC(=O)c2cccs2)o1)Nc1ccc(Cl)cc1,2,i,-2,6,i,-3
Cc1cc(Cl)c(C(=O)Nc2cccc(C(F)(F)F)c2)c(C)n1,1,i,-2,2,i,14
CC(=O)c1ccc(NC(=O)CN2c3cccc4cccc(c34)S2(=O)=O)cc1,2,-4.7*,11,2,nt,-7
COc1ccc(N2CCN(C(=O)c3ccc(CS(=O)(=O)c4ccc(OC)cc4)o3)CC2)cc1,-1,i,4,1,i,20
Cc1nn(Cc2ccc(C(=O)NC(C)(C)C)o2)c(C)c1Br,-1,i,5,10,25*,-2
NC(=O)c1ccc2nc(-c3ccccc3)c(-c3ccccc3)nc2c1,-1,i,-1,8,i,52*
CC(OC(=O)C1CC2CCCC(C1)C2=O)C(=O)Nc1cccc([N+](=O)[O-])c1 (configuration not stated),0,i,-8,8,nt,9
O=C(NCc1ccccn1)c1cc(-c2ccncc2)nc2ccccc12,1,i,8,6,i,-7
O=C(CC1C[C@H](C(=O)N2CCCCC2)[C@@]2(CCc3ccccc3)c3[nH]c4ccccc4c3CCN2C1=O)NCCCn1ccnc1 (some centres not stated),-2,nt,-3,2,nt,-27
SMILES,CRFR2-BP ag,ANO1 activ,TAAR1 antag,TAAR1 ag,TMEM16A inh,CRFBP-R2 block
N#CC1=C(SCC(=O)NC23CC4CC(CC(C4)C2)C3)NC(=O)C(C#N)C12CCCCC2 (configuration not stated),33,i,15,28,100*,-20
COc1ccccc1-c1nc(-c2ccncc2)no1,3,i,-2,1,i,9
Cc1ccc(S(=O)(=O)N2c3ccccc3OCC2c2ccccc2)cc1 (configuration not stated),6,i,4,3,i,50*
CCc1ccccc1N(C)S(=O)(=O)c1ccc(-c2cc(C)no2)s1,28,-28*,22,2,i,-42
O=C(NCCN1CCOCC1)c1ccc(Cl)c(S(=O)(=O)N2CCOCC2)c1,0,i,-20,5,i,-7
O=C(Nc1ccc(N2CCOCC2)c(Cl)c1)c1ccc2c(c1)OCCO2,-1,i,34,10,i,-8
CCN(CC(=O)Nc1c(F)cccc1F)C(=O)CCCNC(=O)c1ccc(Cl)cc1,-1,i,2,0,i,7
O=C1C=C(c2ccc(F)cc2OCc2ccccc2)C[C@@H](c2ccc(F)cc2)C1,7,i,39,11,nt,-6
Fc1cc(Cl)ccc1Nc1nc(NCc2ccccc2)nc2ccsc12,nt,nt,-4,2,nt,nt
O=C(Nc1ncc(S(=O)(=O)c2ccc([N+](=O)[O-])cc2)s1)c1cccnc1,1,i,16,25,i,-8
CSCC[C@H](NC(=O)[C@@H]1Cc2c([nH]c3ccccc23)C2c3ccccc3C(=O)N21)C(=O)NCC1CCCO1 (some centres not stated),1,i,4,0,i,-3
Cc1ccc(OCCN2CCN(c3ncnc4sc(C)c(C)c34)CC2)cc1,1,i,14,3,i,12
CCOC(=O)c1[nH]c(C)c(C(=O)Nc2ccc(Cl)cc2)c1C,-1,i,36,39*,i,13
CN(C)/C=N/c1nccc(-c2cccs2)n1,54*,i,-31,0,i,3
O=C1NC(Cc2ccc(O)cc2)c2nc3cc(F)ccc3c(=O)n2-c2cc3ccccc3cc21 (configuration not stated),2,nt,24,5,nt,0
Cc1cc(C)n(-c2ccc(C(=O)N3CCN(S(=O)(=O)c4ccc(OC(F)(F)F)cc4)CC3)cc2)n1,-1,nt,7,-2,nt,8
O=C(COc1ccc2ccccc2c1)NCC1CCCO1 (configuration not stated),0,i,-16,4,i,-4
CC(C)COP(=O)(OCC(C)C)C(Nc1ccccc1)c1ccccc1 (configuration not stated),1,i,17,6,25*,-21
Cc1ccc(S(=O)(=O)/N=C2\C=C(NS(=O)(=O)c3ccccc3)C(=O)c3ccccc32)c(C)c1,1,i,0,3,nt,30
C(=Cc1cnc2ccccc2n1)c1ccc2c(c1)OCO2,100*,nt,-22,1,nt,-62
CC(C)CC1COC(=O)N1 (configuration not stated),0,i,-3,7,i,5

# Screens as filed in PubChem BioAssay.
